Data as given in paper PMC4201343 (ACS Chemical Biology, 2014).
Structures can show the parent of a compound that is named as a salt. Where two headings read alike, the source gives them in different places.

What was measured:
[1] = test system: HCV Con1/1b Rluc subgenomic replicon in Huh-7.5 cells; experiment: HCV subgenomic replicon assay; assay type: cell-based, hepatitis C virus genotype 1b; conditions: for antiviral potency relative to ebsulfur/ebselen (times more potent): replicon; for therapeutic index (CC50/EC50): replicon EC50 and Huh7.5 CC50
Outline: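 Huh-7.5 cells carrying a stable genotype 1b Con1 Renilla luciferase subgenomic replicon (kept in 0.25 mg/mL Geneticin) were seeded at 10 × 10^3 per well. Two-fold compound series, 0.5% final DMSO, 3 days at 37 °C, 5% CO2. Washed cells were lysed and Renilla luminescence read. EC50 is the concentration halving Rluc; CC50 comes from a parallel CellTiter-Glo viability run; three independent titrations.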

HCV NS3h = target: T1, HCV NS3h (Hepatitis C virus genotype 1b, UniProt Q9WMX2); experiment: FP-based binding assay, NS3h displacement from Cy5-dT15 DNA; parameters: species or system hepatitis C virus genotype 1b (con1); conditions: for NS3h (% I): percent inhibition of NS3h binding to Cy5-dT15: 100 μM of each compound; for inhibition at 100 µM: read-out: NS3h (% I): percent inhibition of NS3h binding to Cy5-dT15, 100 μM of each compound; for ability to inhibit HCV helicase binding to DNA (in words): compared with ebselen
T1 sequence (Q9WMX2 1190-1657 limits assumed): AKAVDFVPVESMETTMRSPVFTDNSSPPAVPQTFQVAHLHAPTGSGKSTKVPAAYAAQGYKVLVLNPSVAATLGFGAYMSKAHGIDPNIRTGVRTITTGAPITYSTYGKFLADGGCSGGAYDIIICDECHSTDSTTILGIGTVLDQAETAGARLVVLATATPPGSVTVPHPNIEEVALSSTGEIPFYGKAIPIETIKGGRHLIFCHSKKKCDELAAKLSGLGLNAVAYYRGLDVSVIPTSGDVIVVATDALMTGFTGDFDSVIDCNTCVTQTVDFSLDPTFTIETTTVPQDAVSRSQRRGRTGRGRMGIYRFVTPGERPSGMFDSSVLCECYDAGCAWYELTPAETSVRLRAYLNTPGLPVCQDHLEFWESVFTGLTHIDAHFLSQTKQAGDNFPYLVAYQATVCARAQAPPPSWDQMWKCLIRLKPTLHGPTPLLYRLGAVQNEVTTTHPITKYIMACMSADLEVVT
Outline: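 Fluorescence polarization with Cy5-dT15 and NS3h: excitation 635 nm; parallel and perpendicular emission read at 667 nm; G-factor taken from probe-only wells. % inhibition normalized to DMSO-only (negative) and 200 nM dT20 or 100 μM primuline (positive) controls. Single-point tests at 100 μM. IC50 is the concentration displacing 50% of NS3h from DNA. Reversibility: 10 μM NS3h preincubated 1 h with test compound, then diluted 100–100 000-fold into Cy5-dT15 and compared with untreated controls.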

E. coli SSB = E. coli SSB (Escherichia coli, UniProt P0AGE0); experiment: FP-based binding assay with SSB in place of NS3h; conditions: for SSB binding inhibition relative to NS3h binding inhibition: 100 μM; for SSB (% I): percent inhibition of SSB binding to Cy5-dT15: 100 μM of each compound; for inhibition at 100 µM: read-out: SSB (% I): percent inhibition of SSB binding to Cy5-dT15
Sequence of E. coli SSB (P0AGE0 2-178 limits assumed): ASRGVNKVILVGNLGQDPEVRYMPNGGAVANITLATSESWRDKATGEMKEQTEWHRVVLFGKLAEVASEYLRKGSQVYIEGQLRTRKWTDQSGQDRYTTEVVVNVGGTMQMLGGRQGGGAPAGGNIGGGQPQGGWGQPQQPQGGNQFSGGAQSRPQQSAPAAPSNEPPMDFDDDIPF
Outline: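 Fluorescence polarisation assay with E. coli SSB in place of NS3h, using Cy5-dT15 (or Cy5-rU15 for titrations). Screen compounds were pin-transferred to 100 μM final, 1% DMSO. Excitation 635 nm, emission 667 nm; G-factor from probe-only wells. Percent inhibition was normalised to DMSO and to unlabeled dT20 or 100 μM primuline controls.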

[2] = test system: HCV genotype 2a isolate (JFH1); conditions: 20 μM of each compound; ref Gastaminza et al.[9]; cited from earlier work
SSB = SSB (Escherichia coli, UniProt P0AGE0 1-178); experiment: fluorescence polarization
Sequence of SSB (P0AGE0 whole entry): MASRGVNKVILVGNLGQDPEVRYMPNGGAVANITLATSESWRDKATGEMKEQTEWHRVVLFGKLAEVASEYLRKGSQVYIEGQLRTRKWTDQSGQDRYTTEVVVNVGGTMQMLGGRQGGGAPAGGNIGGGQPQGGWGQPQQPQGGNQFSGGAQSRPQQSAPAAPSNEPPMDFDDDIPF

NS3h_1b(con1) [3] = target: T2, NS3h_1b(con1) (Hepatitis C virus genotype 1b, con1 …, UniProt Q9WMX2 1190-1657); experiment: fluorescence polarization
NS3h_2a(JFH1) = NS3h_2a(JFH1) (Hepatitis C virus genotype 2a, JFH1, UniProt Q99IB8 1194-1661); experiment: fluorescence polarization
Sequence of NS3h_2a(JFH1) (Q99IB8 1194-1661): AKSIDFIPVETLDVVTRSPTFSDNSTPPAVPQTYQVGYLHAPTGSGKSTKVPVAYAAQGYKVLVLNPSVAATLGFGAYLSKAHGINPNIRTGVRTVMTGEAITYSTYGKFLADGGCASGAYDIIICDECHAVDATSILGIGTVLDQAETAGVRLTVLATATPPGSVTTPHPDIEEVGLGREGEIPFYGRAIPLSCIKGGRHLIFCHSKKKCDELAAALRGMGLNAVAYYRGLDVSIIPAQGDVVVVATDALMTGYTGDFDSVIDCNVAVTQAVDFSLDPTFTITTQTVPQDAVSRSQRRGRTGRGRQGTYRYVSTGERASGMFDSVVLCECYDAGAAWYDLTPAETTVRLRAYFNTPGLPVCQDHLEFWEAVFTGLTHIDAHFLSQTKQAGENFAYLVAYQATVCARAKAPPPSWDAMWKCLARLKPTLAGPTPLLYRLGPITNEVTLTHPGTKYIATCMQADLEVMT

NS3h_1b(con1) [4] = target: T2, NS3h_1b(con1); experiment: fluorescence polarization; remark: listed apart in the source
NS3h_1b(con1) [5] = target: T2, NS3h_1b(con1); experiment: fluorescence polarization; remark: listed apart in the source

O=c1c2cc(F)c(F)cc2sn1-c1ccccc1 [compound 2, 5,6-Difluoro-2-phenylbenzo[d]isothiazol-3(2H)-one]
antiviral potency relative to ebsulfur/ebselen (times more potent) [1]: ~10 times
therapeutic index (CC50/EC50) [1]: ~1

CC(O)CO.N[C@@H](C(=O)N[C@@H]1C(=O)N2C(C(=O)O)=C(CSc3cn[nH]n3)CS[C@H]12)c1ccc(O)cc1 [Seapuron]
NS3h (% I): percent inhibition of NS3h binding to Cy5-dT15 (HCV NS3h): 22%
SSB binding inhibition relative to NS3h binding inhibition (E. coli SSB): 3–4 times
SSB (% I): percent inhibition of SSB binding to Cy5-dT15 (E. coli SSB): 56%
HCV (% I): percent inhibition of HCV replication in cells [2]: <0%

Cl.NC1CCN(c2cccc(Cl)n2)CC1 [SR 57227A]
NS3h (% I): percent inhibition of NS3h binding to Cy5-dT15 (HCV NS3h): –1%
SSB (% I): percent inhibition of SSB binding to Cy5-dT15 (E. coli SSB): 133%
HCV (% I): percent inhibition of HCV replication in cells [2]: 12%

O=C(CCn1sc2ccccc2c1=O)Nc1ccccc1 [compound 13, 3-(3-Oxobenzo[d]isothiazol-2(3H)-yl)-N-phenylpropanamide]
decrease in the ability to inhibit HCV helicase (longer linker) (HCV NS3h; relative to peptide-linker analogues): 10 fold

CS(=O)(=O)Nc1ccc(Cc2noc(-c3ccc4[nH]cc(CCN)c4c3)n2)cc1.O [L 694247]
NS3h (% I): percent inhibition of NS3h binding to Cy5-dT15 (HCV NS3h): 3%
SSB (% I): percent inhibition of SSB binding to Cy5-dT15 (E. coli SSB): 37%
HCV (% I): percent inhibition of HCV replication in cells [2]: <0%

C=CC1=C(C(=O)O)N2C(=O)[C@@H](NC(=O)C(=NO)c3csc(N)n3)[C@H]2SC1 [Spectrum 001824]
NS3h (% I): percent inhibition of NS3h binding to Cy5-dT15 (HCV NS3h): 11%
SSB (% I): percent inhibition of SSB binding to Cy5-dT15 (E. coli SSB): 96%
HCV (% I): percent inhibition of HCV replication in cells [2]: 5.8%

COc1cccc2c1C(=O)c1c(O)c3c(c(O)c1C2=O)C[C@@](O)(C(=O)CO)C[C@@H]3O[C@H]1C[C@H](N)[C@H](O)[C@H](C)O1 [Doxorubicin Hydrochloride]
inhibition at 100 µM (HCV NS3h): 8%
inhibition at 100 µM (E. coli SSB): 90%
HCV (% I): percent inhibition of HCV replication in cells [2]: 100%

Cn1c2ccccc2c(=O)n1-c1ccccc1 [compound 15, 1-Methyl-2-phenyl-1H-indazol-3(2H)-one]
ability to inhibit HCV helicase binding to DNA (in words) (HCV NS3h): complete loss of activity

CN(C)[C@@H]1C(O)=C(C(=O)NCN2CCCC2)C(=O)[C@@]2(O)C(O)=C3C(=O)c4c(O)cccc4[C@@](C)(O)[C@H]3C[C@@H]12 [Rolitetracycline]
inhibition at 100 µM (HCV NS3h): -4%
inhibition at 100 µM (E. coli SSB): 45%
HCV (% I): percent inhibition of HCV replication in cells [2]: <0%

O=C1c2c(O)ccc(O)c2C(=O)c2c(NCCNCCO)ccc(NCCNCCO)c21 [Mitoxantrone]
NS3h (% I): percent inhibition of NS3h binding to Cy5-dT15 (HCV NS3h; 100 µM): 125%
NS3h (% I): percent inhibition of NS3h binding to Cy5-dT15 (HCV NS3h; listed as mitoxantrone, 100 µM): more than 50%
inhibition at 100 µM (E. coli SSB): 121%

C=CC1=C(C(=O)O)N2C(=O)[C@@H](NC(=O)C(=NOCC(=O)O)c3csc(N)n3)[C@H]2SC1.O [HMS2052E19]
NS3h (% I): percent inhibition of NS3h binding to Cy5-dT15 (HCV NS3h): 28%
SSB binding inhibition relative to NS3h binding inhibition (E. coli SSB): 3–4 times
SSB (% I): percent inhibition of SSB binding to Cy5-dT15 (E. coli SSB): 95%
HCV (% I): percent inhibition of HCV replication in cells [2]: <0%

O=c1cc(-c2ccccc2)sn1-c1ccccc1 [compound 14, 2,5-Diphenylisothiazol-3(2H)-one]
ability to inhibit HCV helicase binding to DNA (in words) (HCV NS3h): complete loss of activity

CCCCCCCCCOc1ccc2[nH]cc(CCN)c2c1 [5-Nonyloxy-tryptamine]
inhibition at 100 µM (HCV NS3h): -8%
inhibition at 100 µM (E. coli SSB): 67%
HCV (% I): percent inhibition of HCV replication in cells [2]: 100%

O=c1c2ccc(Br)cc2sn1-c1ccccc1 [compound 3, 6-Bromo-2-phenylbenzo[d]isothiazol-3(2H)-one]
antiviral potency relative to ebsulfur/ebselen (times more potent) [1]: ~10 times
therapeutic index (CC50/EC50) [1]: ~1

TTTTTTTTTTTTTTT (ssDNA) [Cy5-dT15]
binding result (SSB): binds
binding result (NS3h_1b(con1) [3]): binds

TTTTTTTTTTTTTTTTTTTT (ssDNA) [Cy5-dT20]
binding signal (NS3h_2a(JFH1)): ~2 Ka relative to NS3h_1b(con1)
binding signal (NS3h_1b(con1) [4]): 1 Ka relative to NS3h_1b(con1)

UUUUUUUUUUUUUUU (ssRNA) [Cy5-rU15]
binding result (SSB): binds
binding result (NS3h_1b(con1) [5]): binds
